From PubChem BioAssay
eIF2B yeast act – eIF2B (yeast) activity modulation | S. cerevisiae eIF2B-epsilon R284H, GCN4-lacZ luminescence | inhibition, % at 25 µM (by protocol) | 27,000 tested, 0.91% active | AID 688;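 active = mutant luminescence inhibited past about 50% while wild type luminescence and mutant growth stay under set limits, limit read from the data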
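Material – yeast eIF2B-epsilon R284H mutant carrying GCN4–beta-galactosidase fusion · Medium – YPD yeast growth medium · Compound – one concentration, 25 µM, 0.25% DMSO · Times – 16 h at 30 °C exposure · Signal – Beta-Glo luminescence plus absorbance at 595 nm · Read-out – % inhibition of reporter signal and growth versus controls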
Yeast tox – Compounds toxic to wild-type S. cerevisiae growth | A595 turbidity, 16 h | growth inhibition, % at 25 µM (by protocol) | 30,000 tested, 0.3% active;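 active = mutant and wild-type yeast strains alike exhibit over 30% growth inhibition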;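 also: 0% = untreated cell controls and 100% = YPD media blanks without cells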
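Test system: Wild-type and eIF2Bepsilon-R284H mutant S. cerevisiae, screened separately | Dosing: Single 25 µM compound dose in 0.2% DMSO | Schedule: 16 h compound exposure during growth at 30 °C | Detection: A595 turbidity | Evaluation: Growth inhibition (%) versus cell controls and blanks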
Numbers without * were called inactive; / = no result given. In the library only some 1% were active in any assay of this set; here they are far more common.

SMILES	eIF2B yeast act	Yeast tox
Cc1cc(NC(=O)COC(=O)C(Cc2ccccc2)NC(=O)c2ccco2)no1 (configuration not stated)	20	13
CCOC(=O)CSc1nc2sc3c(c2c(=O)[nH]1)CCCC3	50*	-44
Cc1cc2ncc(C(=O)Nc3ccccc3)c(C)n2n1	52*	4
CCOC(=O)c1c(N)nn(C(C)=O)c1-c1ccccc1	54*	-3
COc1ccc(C(CC(=O)O)NC(=O)COc2ccc(C)cc2)cc1OC (configuration not stated)	20	7
CCOC(=O)N1CCN(C(=O)CN(C2CCCCC2)S(=O)(=O)c2ccc(Cl)cc2)CC1	/	6
CC(=O)Oc1ccc(N2C(=O)C3C(C2=O)C2(C)C=CC3(C)O2)cc1 (configuration not stated)	39	61*
CCCOCC1CC2(CC(C)(c3csc(N)n3)OC2=O)C(=O)O1 (configuration not stated)	61*	/
O=C(NC1CCCCC1)c1ccc(S(=O)(=O)N2CCCC2)cc1	40	35*
CN(C)c1nc(N(C)C)nc(N(C#N)CCOc2ccccc2)n1	50*	/
CC(=O)Oc1ccc2c(C)cc(=O)oc2c1	20	8
Cc1ccc(Oc2ccc(OCC(=O)OC3CCS(=O)(=O)C3)cc2)cc1 (configuration not stated)	6	/
CCCn1c(N)c(C(=O)CSc2nnnn2-c2ccc(O)cc2)c(=O)n(C)c1=O	17	-3
COC(=O)c1[nH]cnc1C(=O)c1ccccc1	-7	-4
COC(=O)c1cc(O)c(OCc2ccccc2)c(O)c1	70*	-11
COc1ccccc1Nc1ncccc1C(=O)NCc1ccccc1	20	1
CCCCCCn1ccc(=N)cc1	-17	-8
COC(=O)c1ccccc1NC(=O)C1CC(=O)N(c2ccc(C)cc2)C1 (configuration not stated)	14	9
CCOC(=O)C(CC)(CC)/C(C)=N/NC(=O)CC#N	17	15
O=C(NC1CCCC1)c1ccc(S(=O)(=O)N2CCOCC2)cc1	/	19
CCCOC(=O)/C(=C\c1ccc([N+](=O)[O-])o1)NC(=O)c1ccccc1	0	-16
CCSCCOC(=O)C1=C(C)NC2=C(C(=O)CCC2)C1c1coc2ccccc2c1=O (configuration not stated)	14	-5
Cc1cccn2c(=O)c3cc(C(=O)N4CCc5ccccc5C4)n(C)c3nc12	10	-31
Cc1ccc2nc(/C(C#N)=C\c3ccc(N4CCOCC4)o3)[nH]c2c1	65*	/
C=CCSc1nnc2c(n1)OC(c1cccnc1)N(C(C)=O)c1ccccc1-2 (configuration not stated)	55*	-9
SMILES	eIF2B yeast act	Yeast tox
COC(=O)C(CC(=O)c1ccc(Br)cc1)n1ccnc1 (configuration not stated)	-10	33*
COCCNC(=O)C(C)OC(=O)c1cc2sccc2n1C (configuration not stated)	-3	-11
O=C(Oc1cccc(NC(=O)c2ccco2)c1)c1cccc(S(=O)(=O)N2CCCCC2)c1	15	10
COC(=O)Cn1c2ccc(OC)cc2c2nc3ccccc3nc21	53*	-7
Cc1nn(CC2CCCCC2)c(N)c1-c1ccccc1	/	22
CCCCN(C(=O)Cn1nnc2ccccc21)C(C(=O)NCCOC)c1ccccc1 (configuration not stated)	57*	7
COc1ccc(OC)c(S(=O)(=O)Nc2cc(Cl)cc(Cl)c2)c1	-27	6
O=C(CCC1=NS(=O)(=O)c2ccccc2N1)NC1CCCCCCC1	22	-6
CCOC(=O)c1ccc(NS(=O)(=O)CC)cc1	/	7
COc1ccc(NC(=O)CCNC(=O)Cn2cnc3ccccc3c2=O)c(OC)c1	-11	-4
CCOC(=O)CC(=O)CSc1nc(-c2cccnc2)cc(C)c1C#N	3	2
CCOC(=O)c1c(NC(=O)CN(C)C)sc(C(=O)N(CC)CC)c1C	23	-8
CCCCC(=O)Nc1ccc(N2CCN(S(C)(=O)=O)CC2)cc1	62*	3
O=C(Nc1nnc(COc2ccc(Cl)cc2)s1)c1cccs1	50*	2
CCOC(=O)c1c(NC(=O)COC)sc2c1CCCC2	65*	2
CCn1nnc(NC(=O)c2ccccc2Br)n1	5	21
Cc1ccc(NC2CC(=O)N(Cc3ccccc3)C2=O)cc1 (configuration not stated)	/	28
CCOC(=O)C1(CC)NC(c2ccco2)C2C(=O)N(C)C(=O)C21 (configuration not stated)	-21	18
CCCN(CCC)c1nc(NC2CCN(C(=O)OCC)CC2)nc(OC)n1	25	0
Cc1nn(CC#N)c(=O)n1-c1ccc(F)cc1	-24	14
CCCOc1ccc(N2C(=O)CC(SC(=NC)Nc3ccc(F)cc3)C2=O)cc1 (configuration not stated)	10	-16
COC(=O)c1cn(CCOc2ccccc2OC)c2ccccc12	7	/
CCCCCCCCCCn1c2c(c(=N)c3c1CCC3)CCC2	/	79*
CCCCn1c(SCC(=O)c2ccccc2)nc2c1c(=O)[nH]c(=O)n2C	-33	5
CC(C)(C)C(=O)C(Cc1ccccc1Cl)n1cncn1 (configuration not stated)	27	74*
SMILES	eIF2B yeast act	Yeast tox
Cc1ccc(-c2nc(=S)c3c(n2CCN2CCOCC2)CC(C)(C)OC3)cc1	/	-12
CCN(CC)C(=O)C1=C(C)Nc2nnnn2C1c1cccnc1 (configuration not stated)	27	0
Cc1ccc(SC(C)C(=O)Nc2c(C)n(C)n(-c3ccccc3)c2=O)cc1 (configuration not stated)	/	2
Clc1ccc(Nc2nc(-c3cccnc3)cs2)cc1	20	5
CCCCn1c(N)c(N(CCOC)C(=O)CSc2nc3ccc(C)cc3[nH]2)c(=O)[nH]c1=O	28	-10
CCCCN(C)CCCNC(=O)c1ccc(N2CCCC2=O)cc1	6	-2
CN1CCc2nc(SCCOc3ccccc3)c(C#N)cc2C1	70*	16
O=C(Cc1ccccc1)Nc1ccccc1C(=O)O	22	-4
Cc1cc(C)c(C(N)=O)c(Nc2cccc3ccccc23)n1	/	-3
CC(C)CC(=O)NC1(C(F)(F)F)C(=O)Nc2c1c(=O)n(C)c(=O)n2C (configuration not stated)	0	/
COc1cccc(C2NC(CC(C)C)(C(=O)O)C3C(=O)N(Cc4ccccc4)C(=O)C23)c1O (configuration not stated)	52*	18
O=C(c1ccccc1)N1CCc2ccccc21	12	27
O=C1CC(O)(C(F)F)Oc2ccc3ccccc3c21 (configuration not stated)	53*	16
CCC(C)Oc1cccc(OCCCCN2C(=O)NC(C)(C)C2=O)c1 (configuration not stated)	51*	-12
CCC1(C)Cc2ccccc2-c2nc3n(c(=O)c21)CC(C(=O)O)S3 (configuration not stated)	15	-10
O=C(Nc1nc(-c2ccc(S(=O)(=O)N3CCCCCC3)cc2)cs1)c1cccs1	60*	-5
